Like-named read-outs stand apart in the source and are kept apart here.
Key:
[1] = male rats, ref Waidyanatha et al., cited from earlier work
[2] = assay type: in vivo, rat; conditions: male rats; for group mean daily body weight gain: 7 d; for average daily feed consumption: 7 d exposure; for survival: all exposure groups, 7 d via feed
[3] = assay type: in vivo, mouse; conditions: male mice; for group mean daily body weight gain: 7 d; for average daily feed consumption: 7 d exposure; for survival: all exposure groups, 7 d via feed
in vivo [4] = conditions: male, B6C3F1/N, mouse; for half-life: Free Elimination half-life
in vivo [5] = conditions: male; for half-life: po, Free Elimination half-life
[6] = Stability in dosed-feed formulations; assay type: physicochemical; conditions: up to 42 d, RE ≤ ± 10% of day 0 value
[7] = assay type: in vivo, rat; conditions: male rats, dose-normalized
Summary of the method: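 Male rats (272–308 g, 8–9 weeks), singly caged, received dosed feed ad libitum at 338, 1125 or 3750 ppm for 7 days. Control feed followed, with plasma sampled up to 24 h. Free and deconjugated total test compound were measured by LC-MS/MS. Cmax and AUC came from an extravascular model and were normalized to the daily dose (food consumption, concentration, body weight). Gavage values were taken from earlier single-dose work.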

[8] = Hsd:Sprague Dawley SD (rat), B6C3F1/N (mouse)
[9] = gavage 34 mg/kg vs feed 23.4 mg/kg
[10] = gavage 110 mg/kg vs feed 70.5 mg/kg
[11] = gavage 340 mg/kg vs feed 193 mg/kg

Row | Compound | group mean daily body weight gain ([2]; 338 ppm via feed) | average daily feed consumption ([2]; 338 ppm) | group mean daily body weight gain ([2]; 1125 ppm via feed) | average daily feed consumption ([2]; 1125 ppm) | survival [2] | group mean daily body weight gain ([3]; 338 ppm via feed) | average daily feed consumption ([3]; 338 ppm) | group mean daily body weight gain ([3]; 1125 ppm via feed) | average daily feed consumption ([3]; 1125 ppm) | survival [3] | Total plasma elimination half-lives, range over exposure concentrations (in vivo [4]) | half-life (in vivo [4]; po) | half-life (in vivo [5]; Hsd:Sprague Dawley SD, rat) | stability in feed formulations stored at refrigerated temperature [6] | other results
1 | O=S(=O)(c1ccc(O)cc1)c1ccc(O)cc1 [BPS, 4,4’-sulfonyldiphenol] | 3.7 ± 4.4 g | 68 ± 2.5 g/kg bw/d | 3.7 ± 2.7 g | 68 ± 3.5 g/kg bw/d | All animals survived until the end of the study | 0.1 ± 0.4 g | 389 ± 85 g/kg bw/d | 0.1 ± 0.3 g | 381 ± 61 g/kg bw/d | All animals survived until the end of the study | 6.11 to 7.89 h | 6.11 h | 4.82 h | confirmed | Gavage Cmax/D ([1]; single gavage 34 mg/kg, 2020): 9.2 (ng/mL)/(mg/kg); Gavage Cmax/D ([1]; single gavage 340 mg/kg, 2020): 9.5 (ng/mL)/(mg/kg); group mean daily body weight gain ([2]; 3375 ppm via feed): 2.6 ± 5.9 g; average daily feed consumption ([2]; 3375 ppm): 62 ± 5.1 g/kg bw/d; group mean daily body weight gain ([3]; 3375 ppm via feed): 0.1 ± 0.3 g; average daily feed consumption ([3]; 3375 ppm): 348 ± 131 g/kg bw/d; Free Elimination half-life (in vivo [4]; po): 6.82 h; Free and total Cmax, difference between rats and mice (in vivo [5]; [8]): ≤ 2 fold; Free and total plasma elimination half-lives, difference between rats and mice (in vivo [5]; [8]): ≤ 2 fold
2 | Oc1ccc(C(c2ccc(O)cc2)(C(F)(F)F)C(F)(F)F)cc1 [BPAF, 2,2-bis(4-hydroxyphenyl)perfluoropropane] | 3.38 ± 3.37 g | 69.2 ± 5.8 g/kg bw/d | 2.12 ± 3.68 g | 61.0 ± 11.7 g/kg bw/d | All animals survived until the end of the study | 0.3 ± 0.5 g | 207 ± 68 g/kg bw/d | 0.1 ± 0.6 g | 211 ± 68 g/kg bw/d | All animals survived until the end of the study | 3.49 to 4.18 h | 6.66 h | 7.1 h | confirmed | Gavage AUC/D ([1]; single gavage 34 mg/kg, 2019): 11.7 (h*ng/mL)/(mg/kg); Gavage Cmax/D ([1]; single gavage 34 mg/kg, 2019): 1.79 (ng/mL)/(mg/kg); Gavage AUC/D ([1]; single gavage 110 mg/kg, 2019): 11.2 (h*ng/mL)/(mg/kg); Gavage Cmax/D ([1]; single gavage 110 mg/kg, 2019): 1.29 (ng/mL)/(mg/kg); Gavage AUC/D ([1]; single gavage 340 mg/kg, 2019): 14.2 (h*ng/mL)/(mg/kg); Gavage Cmax/D ([1]; single gavage 340 mg/kg, 2019): 1.62 (ng/mL)/(mg/kg); group mean daily body weight gain ([2]; 3750 ppm via feed): −0.4 ± 2.3; average daily feed consumption ([2]; 3750 ppm): 51.5 ± 20.5 g/kg bw/d; group mean daily body weight gain ([3]; 3750 ppm via feed): 0.1 ± 0.7 g; feed consumption, fold higher than pre-study control food consumption ([3]; 3750 ppm, probably due to high spillage rate): 1.7 fold; Ratio (Gavage/Feed) AUC [7, 9]: 2.3; Ratio (Gavage/Feed) Cmax [7, 9]: 3.9; Ratio (Gavage/Feed) AUC [7, 10]: 1.6; Ratio (Gavage/Feed) Cmax [7, 10]: 2.2; Ratio (Gavage/Feed) AUC [7, 11]: 3.7; Ratio (Gavage/Feed) Cmax [7, 11]: 4.9; Total plasma elimination half-lives, fold longer in rats compared to mice (in vivo [5]; [8]): 2-3 fold; Total Elimination half-life (in vivo [5]; Hsd:Sprague Dawley SD, rat): 13.3 h

Reference: PMC7931638 (Xenobiotica; the fate of foreign compounds in biological …, 2020)
